Source: PubChem BioAssay (Broad Institute)
This is one part of a sample in which hits are shown more often than they occur.
T cruzi growth-1 = T. cruzi intracellular proliferation inhibitors, primary screen, cell-based, beta-gal Tulahuen parasites, NIH3T3 host, luminescence; AID 624255, 2012; 77,000 compounds, 5.9% hits; T. cruzi beta-gal in NIH3T3, GalScreen luminescence, 90 h; inhibition, % at 8.34 µM;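 active = mean inhibition above about 93%, with at least 55% of replicates each passing it, limit read from the data, passing the limit was not always enough; inconclusive = only one of those two conditions holds; inactive = neither condition holds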
GASC1 inh = inhibitors of GASC-1 (KDM4C) histone demethylase, primary screen, biochemical, single concentration HTS | GST-KDM4C 2-372, H3K9me3 peptide, LANCE TR-FRET | Lysine-specific demethylase 4C (Homo sapiens), Q9H3R0 | 96,000 compounds, 0.15% hits | inhibition, % at 12.5 µM | AID 720574, 2013;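 active = mean replicate inhibition above about 25%, with at least 55% of replicates also reaching it, limit read from the data, passing the limit was not always enough; inconclusive = only one of those two conditions met; inactive = neither condition met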
Target sequence (Q9H3R0 2-372 limits assumed): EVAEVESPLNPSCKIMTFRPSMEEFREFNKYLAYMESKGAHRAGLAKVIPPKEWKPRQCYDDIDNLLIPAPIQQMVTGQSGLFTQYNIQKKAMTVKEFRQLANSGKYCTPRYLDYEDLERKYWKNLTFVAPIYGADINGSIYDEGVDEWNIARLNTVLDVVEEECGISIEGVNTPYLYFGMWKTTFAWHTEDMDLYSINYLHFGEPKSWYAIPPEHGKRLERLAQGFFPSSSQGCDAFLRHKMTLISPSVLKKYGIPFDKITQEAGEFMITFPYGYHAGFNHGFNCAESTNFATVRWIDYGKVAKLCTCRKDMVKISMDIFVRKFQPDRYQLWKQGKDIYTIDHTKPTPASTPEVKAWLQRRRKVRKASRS
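Test system: N-terminal GST-fused human GASC-1 (KDM4C) fragment, residues 2-372; quantity: GASC-1 enzyme at 10 nM final in reaction; dosing: single dose; schedule: 30 min demethylation and 1 h detection at room temperature; signal: LANCE TR-FRET, excitation 340 nm, emissions 618 and 671 nm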
IDH1 mut inh = inhibitors of IDH1 R132H reductase, primary screen, biochemical, plate reader, single point | diaphorase/resazurin fluorescence, 60 min | inhibition, % at 10 µM | Isocitrate dehydrogenase [NADP] cytoplasmic (Homo sapiens), O75874 | 70,000 compounds, 0.18% hits | AID 624101, 2012; in the data active = inhibition above about 34%; inconclusive = no clear call, values can overlap the other calls; inactive = below about 11%
T cruzi growth-2 = T. cruzi intracellular proliferation inhibitors, confirmation, cell-based, NIH3T3 host, beta-gal parasite, luminescence, cherry-pick; T. cruzi beta-gal in NIH3T3, GalScreen luminescence, 90 h; 5,600 compounds, 72% hits; shares compounds with T cruzi growth-1; inhibition, % at 8.35 µM;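 active = mean replicate inhibition above about 95% and at least 55% of replicates individually reaching it, limit read from the data; inconclusive = only one of the two criteria is met; inactive = neither criterion is met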
T cruzi growth-3 = inhibitors of intracellular T. cruzi replication, confirmation, NIH3T3 host cells, beta-gal parasites, cherry-pick, set 2; shares compounds with T cruzi growth-1; T. cruzi beta-gal in NIH3T3, GalScreen luminescence, 90 h; inhibition, % at 2.09 µM; 5,600 compounds, 21% hits; AID 651740, 2012;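 active = mean inhibition above about 95%, with at least 55% of replicates also reaching it, limit read from the data; inconclusive = meets just one of the two conditions; inactive = meets neither condition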
NIH3T3 tox = cytotoxicity in mouse NIH/3T3 fibroblasts, confirmation, cytotoxicity control for T. cruzi proliferation inhibitor project, cell-based, cherry-pick, single point. AID 651742, 2012. shares compounds with T cruzi growth-1. 5,600 compounds, 14% hits. NIH/3T3 viability, CellTiter-Glo ATP luminescence, 90 h. cytotoxicity (signal decrease), % at 8.35 µM;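 active = mean signal decrease across replicates above about 35% based on untreated-well scatter, with enough replicates individually passing, limit read from the data; inconclusive = no rule stated though some were filed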
3T3 cytotox 2 = NIH/3T3 fibroblast cytotoxicity, confirmation, cytotoxicity control, cell-based, cherry-pick, single point, set 2; shares compounds with T cruzi growth-1; NIH/3T3 viability, CellTiter-Glo ATP luminescence, 90 h; inhibition, % at 24.9 µM; 5,600 compounds, 56% hits; AID 651744, 2012;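 active = mean loss of cell viability signal at or above a set limit, and enough replicates individually reaching it; inconclusive = meets only the mean limit or only the replicate share; inactive = meets neither condition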
Hits are given with their value; n = inactive; u = inconclusive; x = no result given; ! = not confirmed by another sample.

SMILES | T cruzi growth-1 | GASC1 inh | IDH1 mut inh | T cruzi growth-2 | T cruzi growth-3 | NIH3T3 tox | 3T3 cytotox 2
COc1ccc(NC(=O)N(C)C[C@H]2OCCCC[C@@H](C)Oc3ccc(N(C)C)cc3C(=O)N([C@H](C)CO)C[C@@H]2C)cc1 | 105.2! | n | n | n | n | n | 34.0
C[C@@H]1CN([C@H](C)CO)C(=O)CCCn2cc(nn2)CO[C@@H]1CN(C)Cc1ccc(O)cc1 | n | n | n | x | x | x | x
C[C@@H]1CN([C@@H](C)CO)S(=O)(=O)c2ccc(-c3ccncc3)cc2O[C@H]1CN(C)Cc1ccccc1 | u | n | x | n | 99 | 76 | 96
CN(C)C(=O)c1ccc(-c2ccc([C@@H]3[C@H](CO)N4CCCCN(C(=O)C5CCCC5)C[C@@H]34)cc2)cc1 | 100 | x | x | n | n | n | n
Cc1cccc(S(=O)(=O)N2C[C@H]3[C@@H](c4ccccc42)[C@@H](CO)N3CC2CCCC2)c1 | 99 | n | x | 104 | n | n | 103
C[C@@H]1CN([C@@H](C)CO)S(=O)(=O)c2ccc(-c3cccc(C#N)c3)cc2O[C@H]1CN(C)C(=O)C1CC1 | n | n | n | x | x | x | x
C[C@@H]1CN([C@H](C)CO)C(=O)c2ccccc2-c2ccccc2CO[C@@H]1CN(C)Cc1cccc(O)c1 | n | n | n | x | x | x | x
COc1ccc(OC)c(NC(=O)CNC(=O)c2ccc(OC)c(OC)c2)c1 | x | x | n | x | x | x | x
C[C@H](CO)N1C[C@H](C)[C@@H](CN(C)C(=O)NC2CCCCC2)Oc2ccc(NC(=O)NC3CCCCC3)cc2CC1=O | n | n | n | x | x | x | x
COc1ccc(CN(C)C[C@@H]2OCCCC[C@@H](C)Oc3ccc(NC(=O)Nc4ccc(OC)cc4)cc3C(=O)N([C@@H](C)CO)C[C@H]2C)cc1 | n | x | n | x | x | x | x
O=C(Nc1ccccc1)N1C[C@@H]2[C@H](c3ccccc31)[C@@H](CO)N2Cc1ccccc1Cl | n | n | x | x | x | x | x
C[C@H]1CN([C@@H](C)CO)C(=O)c2cc(C#CC3CCCCC3)cnc2O[C@@H]1CN(C)S(=O)(=O)c1ccccc1 | u | n | x | 111.2 | n | n | 86.8
CC(=O)NC[C@@H]1[C@@H](c2ccc(-c3ccccc3)cc2)[C@@H](CO)N1C(=O)C1CC1 | n | n | x | x | x | x | x
Cc1cc(C(=O)Nc2ccc3c(c2)C(=O)N(C)[C@@H]2CC[C@H](CC(=O)NC4CCCC4)O[C@H]2CO3)no1 | n | n | x | x | x | x | x
C[C@@H]1CCCCO[C@@H](CN(C)Cc2ccc(Cl)c(Cl)c2)[C@H](C)CN([C@H](C)CO)C(=O)c2cc(N(C)C)ccc2O1 | 99 | n | n | 106 | n | n | 103
Cc1ccc(-c2ccc3c(c2)O[C@@H](CN(C)C(=O)C2CC2)[C@@H](C)CN([C@H](C)CO)S3(=O)=O)cc1 | n | n | n | x | x | x | x
COc1cc(OC)c2c(=O)c(-c3ccc4c(c3)OCO4)coc2c1 | x | x | n | x | x | x | x
C[C@@H]1CN([C@@H](C)CO)C(=O)c2cc(NS(=O)(=O)c3ccccc3)ccc2O[C@@H](C)CCCCO[C@@H]1CN(C)C(=O)Nc1ccccc1 | x | n | n | x | x | x | x
C[C@@H]1CCCCO[C@H](CN(C)S(=O)(=O)c2ccccc2)[C@H](C)CN([C@@H](C)CO)C(=O)c2cc(NS(=O)(=O)c3ccc(F)cc3)ccc2O1 | n | n | n | x | x | x | x
C[C@H]1CN([C@@H](C)CO)C(=O)Cc2cc(NS(=O)(=O)c3ccc(Cl)cc3)ccc2O[C@@H]1CN(C)Cc1ccccc1 | 102 | n | n | 104 | n | n | 83
O=C(CSc1nnc(-c2ccc(Cl)cc2)o1)Nc1ccccc1 | x | x | n | x | x | x | x
C[C@H]1CN([C@@H](C)CO)C(=O)c2cc(NS(=O)(=O)c3ccc(F)cc3)ccc2O[C@@H]1CN(C)Cc1ccc(-c2ccccc2)cc1 | u | n | n | 106.1 | n | n | 103.1
CCCNC(=O)Nc1ccc2c(c1)OC[C@@H](C)N(CC1CCCC1)C[C@H](C)[C@H](OC)CN(C)C2=O | x | n | x | x | x | x | x
Cc1ccc(S(=O)(=O)Nc2ccc3c(c2)C(=O)N([C@@H](C)CO)C[C@H](C)[C@@H](CN(C)Cc2ccc(-c4ccccc4)cc2)O3)cc1 | u | n | n | 103.0 | n | n | 87.1
CCc1cnc(N2[C@H](C#N)[C@H](c3ccc(C#Cc4ccccc4F)cc3)[C@@H]2CO)s1 | 97 | n | x | 101 | 112 | n | n
SMILES | T cruzi growth-1 | GASC1 inh | IDH1 mut inh | T cruzi growth-2 | T cruzi growth-3 | NIH3T3 tox | 3T3 cytotox 2
C[C@H]1CN([C@@H](C)CO)C(=O)Cc2cc(NC(=O)Nc3ccc(C(F)(F)F)cc3)ccc2O[C@H]1CN(C)S(C)(=O)=O | n | n | n | x | x | x | x
C[C@H](CO)N1C[C@H](C)[C@H](CN(C)Cc2ccc(C(=O)Nc3ccccc3N)cc2)Oc2ccc(NC(=O)CCC(F)(F)F)cc2CC1=O | n | n | x | x | x | x | x
CNC[C@H]1Oc2c(NC(=O)c3nc4ccccc4s3)cccc2C(=O)N([C@@H](C)CO)C[C@H]1C | n | n | n | x | x | x | x
COc1ccc(S(=O)(=O)N[C@@H]2CCCN(Cc3ccc(OCCO)cc3)C2)cc1 | x | x | n | x | x | x | x
C[C@@H]1CN([C@@H](C)CO)S(=O)(=O)c2ccc(-c3ccc(F)cc3)cc2O[C@@H]1CN(C)C(=O)Nc1ccccc1F | 98 | n | n | 102 | n | n | n
COCC#Cc1ccc([C@H]2[C@@H](CO)N3CCCCN(Cc4cncnc4)C[C@@H]23)cc1 | 108 | n | x | n | n | n | n
O=C(C[C@@H]1C[C@@H]2c3cc(NS(=O)(=O)c4ccc(F)cc4)ccc3O[C@@H]2[C@H](CO)O1)NCc1ccccc1 | n | n | n | x | x | x | x
